How the values were obtained:
[1] = target: Serine-protein kinase ATM (Homo sapiens) (UniProt Q13315); assay: Inhibition of human recombinant ATM at 40 nM in presence of ATP by radiometric assay relative to control
Outline: (§1)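 Panel of 327 recombinant human kinases, each assayed in vitro by radiometric activity assay in duplicate at a single inhibitor concentration per compound, chosen with reference to its ULK1 inhibition. Activity remaining was expressed as percent of vehicle control, and percent inhibition was calculated as 100 minus percent activity remaining.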

[2] = target: Tyrosine-protein kinase Fes/Fps (Homo sapiens) (UniProt P07332); assay: Inhibition of human recombinant FES at 40 nM in presence of ATP by radiometric assay relative to control
[3] = target: T1, Inhibitor of nuclear factor kappa-B kinase subunit beta (Homo sapiens) (UniProt O14920); assay: Inhibition of human recombinant IKKb at 40 nM in presence of ATP by radiometric assay relative to control
T1 sequence (whole entry): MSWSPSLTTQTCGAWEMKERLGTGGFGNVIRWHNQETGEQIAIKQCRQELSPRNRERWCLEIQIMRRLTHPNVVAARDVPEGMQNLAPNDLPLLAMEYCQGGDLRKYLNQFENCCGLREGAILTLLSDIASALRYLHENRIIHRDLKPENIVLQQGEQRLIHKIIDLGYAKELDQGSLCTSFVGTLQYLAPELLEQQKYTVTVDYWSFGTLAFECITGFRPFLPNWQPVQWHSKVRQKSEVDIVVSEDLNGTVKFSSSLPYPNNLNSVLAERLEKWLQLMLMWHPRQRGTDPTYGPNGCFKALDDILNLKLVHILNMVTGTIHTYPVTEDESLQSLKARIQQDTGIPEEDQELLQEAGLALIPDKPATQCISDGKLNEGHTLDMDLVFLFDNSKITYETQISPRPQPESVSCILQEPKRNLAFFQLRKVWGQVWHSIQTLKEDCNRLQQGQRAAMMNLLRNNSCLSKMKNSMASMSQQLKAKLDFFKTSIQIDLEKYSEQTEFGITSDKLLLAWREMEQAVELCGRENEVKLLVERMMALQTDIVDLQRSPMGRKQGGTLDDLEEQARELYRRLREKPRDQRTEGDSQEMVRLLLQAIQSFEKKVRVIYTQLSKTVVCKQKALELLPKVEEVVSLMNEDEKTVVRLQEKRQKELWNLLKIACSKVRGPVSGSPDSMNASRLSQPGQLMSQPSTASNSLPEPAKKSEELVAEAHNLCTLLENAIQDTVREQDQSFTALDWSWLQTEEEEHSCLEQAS

[4] = target: Leucine-rich repeat serine/threonine-protein kinase 2 (Homo sapiens) (UniProt Q5S007); assay: Inhibition of human recombinant LRRK2 at 40 nM in presence of ATP by radiometric assay relative to control
[5] = target: Serine/threonine-protein kinase NIM1 (Homo sapiens) (UniProt Q8IY84); assay: Inhibition of human recombinant NIM1 at 40 nM in presence of ATP by radiometric assay relative to control
[6] = target: Fibroblast growth factor receptor 4 (Homo sapiens) (UniProt P22455); assay: Inhibition of human recombinant FGFR4 at 40 nM related to control ULK1
[7] = target: Hepatocyte growth factor receptor MET (Homo sapiens) (UniProt P08581); assay: Inhibition of human recombinant MET at 40 nM in presence of ATP by radiometric assay relative to control
[8] = target: Serine/threonine-protein kinase Nek6 (Homo sapiens) (UniProt Q9HC98); assay: Inhibition of human recombinant NEK6 at 15 nM in presence of ATP by radiometric assay relative to control
[9] = target: Mitogen-activated protein kinase 14 (Homo sapiens) (UniProt Q16539); assay: Inhibition of human recombinant p38alpha at 15 nM in presence of ATP by radiometric assay relative to control
[10] = target: Activin receptor type-1-like (Homo sapiens) (UniProt P37023); assay: Inhibition of human recombinant ALK1 at 15 nM related to control ULK1; outline: as §1
[11] = target: T2, Aurora kinase A (Homo sapiens) (UniProt O14965); assay: Inhibition of human recombinant AurA at 15 nM related to control ULK1; outline: as §1
T2 sequence (whole entry): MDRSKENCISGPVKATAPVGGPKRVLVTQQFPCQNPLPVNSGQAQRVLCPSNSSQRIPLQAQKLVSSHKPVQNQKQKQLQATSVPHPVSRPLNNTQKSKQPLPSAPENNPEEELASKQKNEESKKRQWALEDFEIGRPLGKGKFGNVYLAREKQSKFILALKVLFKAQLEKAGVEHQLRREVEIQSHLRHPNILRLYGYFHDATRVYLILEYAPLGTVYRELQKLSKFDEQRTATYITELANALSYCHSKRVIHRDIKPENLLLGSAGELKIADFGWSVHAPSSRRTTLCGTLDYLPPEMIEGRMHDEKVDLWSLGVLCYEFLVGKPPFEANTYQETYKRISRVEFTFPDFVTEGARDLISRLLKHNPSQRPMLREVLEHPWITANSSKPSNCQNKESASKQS

[12] = target: Dual specificity tyrosine-phosphorylation-regulated kinase 1B (Homo sapiens) (UniProt Q9Y463); assay: Inhibition of human recombinant DYRK1B at 15 nM related to control ULK1
[13] = target: Serine/threonine-protein kinase 38-like (Homo sapiens) (UniProt Q9Y2H1); assay: Inhibition of human recombinant NDR2 at 15 nM related to control ULK1
[14] = target: Dual specificity protein kinase CLK2 (Homo sapiens) (UniProt P49760); assay: Inhibition of human recombinant CLK2 at 500 nM in presence of ATP by radiometric assay relative to control
[15] = target: G protein-coupled receptor kinase 6 (Homo sapiens) (UniProt P43250); assay: Inhibition of human recombinant GPRK6 at 500 nM related to control ULK1
[16] = target: T3, MAPK/MAK/MRK overlapping kinase (Homo sapiens) (UniProt Q9UQ07); assay: Inhibition of human recombinant MOK at 500 nM related to control ULK1
T3 sequence (whole entry): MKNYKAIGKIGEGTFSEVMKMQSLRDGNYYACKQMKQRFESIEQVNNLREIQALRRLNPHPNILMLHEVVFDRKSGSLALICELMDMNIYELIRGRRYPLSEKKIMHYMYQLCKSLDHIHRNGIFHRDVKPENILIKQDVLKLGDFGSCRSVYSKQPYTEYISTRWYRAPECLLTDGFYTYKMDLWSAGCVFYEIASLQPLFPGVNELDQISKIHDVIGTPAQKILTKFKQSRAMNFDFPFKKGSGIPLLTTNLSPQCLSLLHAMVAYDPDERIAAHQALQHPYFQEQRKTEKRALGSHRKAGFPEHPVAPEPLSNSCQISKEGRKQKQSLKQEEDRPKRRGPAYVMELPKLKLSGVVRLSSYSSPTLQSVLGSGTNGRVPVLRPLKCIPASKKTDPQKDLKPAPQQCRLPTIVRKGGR

[17] = target: Serine/threonine-protein kinase N2 (Homo sapiens) (UniProt Q16513); assay: Inhibition of human recombinant PKN2 at 500 nM related to control ULK1
Sequence of Serine/threonine-protein kinase N2 (Homo sapiens) (Q16513 whole entry, looked up): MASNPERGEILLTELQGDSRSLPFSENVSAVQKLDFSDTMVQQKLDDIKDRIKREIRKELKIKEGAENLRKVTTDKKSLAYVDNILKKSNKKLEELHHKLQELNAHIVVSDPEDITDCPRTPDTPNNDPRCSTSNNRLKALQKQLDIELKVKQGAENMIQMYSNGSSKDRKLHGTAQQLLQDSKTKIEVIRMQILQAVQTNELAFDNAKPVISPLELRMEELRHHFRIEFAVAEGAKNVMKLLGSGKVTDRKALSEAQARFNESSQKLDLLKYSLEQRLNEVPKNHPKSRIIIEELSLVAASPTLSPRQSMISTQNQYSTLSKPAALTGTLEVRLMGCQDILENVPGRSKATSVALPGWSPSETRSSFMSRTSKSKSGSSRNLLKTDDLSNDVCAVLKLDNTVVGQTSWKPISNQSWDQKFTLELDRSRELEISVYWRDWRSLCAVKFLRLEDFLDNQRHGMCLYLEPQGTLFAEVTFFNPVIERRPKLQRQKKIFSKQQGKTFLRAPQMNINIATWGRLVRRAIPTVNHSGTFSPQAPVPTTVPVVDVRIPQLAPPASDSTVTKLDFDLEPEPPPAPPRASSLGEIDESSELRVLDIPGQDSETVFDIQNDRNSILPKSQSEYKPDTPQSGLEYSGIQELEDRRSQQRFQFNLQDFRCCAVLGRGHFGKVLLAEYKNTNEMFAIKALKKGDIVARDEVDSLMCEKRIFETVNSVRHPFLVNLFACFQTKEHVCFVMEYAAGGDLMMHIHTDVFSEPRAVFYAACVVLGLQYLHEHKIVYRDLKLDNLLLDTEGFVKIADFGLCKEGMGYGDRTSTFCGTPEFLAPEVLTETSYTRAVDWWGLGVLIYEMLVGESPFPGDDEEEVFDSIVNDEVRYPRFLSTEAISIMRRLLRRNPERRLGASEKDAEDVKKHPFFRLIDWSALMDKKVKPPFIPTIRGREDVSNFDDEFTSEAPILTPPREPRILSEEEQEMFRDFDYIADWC

Sequence of Serine/threonine-protein kinase 38-like (Homo sapiens) (Q9Y2H1 2-464 limits assumed): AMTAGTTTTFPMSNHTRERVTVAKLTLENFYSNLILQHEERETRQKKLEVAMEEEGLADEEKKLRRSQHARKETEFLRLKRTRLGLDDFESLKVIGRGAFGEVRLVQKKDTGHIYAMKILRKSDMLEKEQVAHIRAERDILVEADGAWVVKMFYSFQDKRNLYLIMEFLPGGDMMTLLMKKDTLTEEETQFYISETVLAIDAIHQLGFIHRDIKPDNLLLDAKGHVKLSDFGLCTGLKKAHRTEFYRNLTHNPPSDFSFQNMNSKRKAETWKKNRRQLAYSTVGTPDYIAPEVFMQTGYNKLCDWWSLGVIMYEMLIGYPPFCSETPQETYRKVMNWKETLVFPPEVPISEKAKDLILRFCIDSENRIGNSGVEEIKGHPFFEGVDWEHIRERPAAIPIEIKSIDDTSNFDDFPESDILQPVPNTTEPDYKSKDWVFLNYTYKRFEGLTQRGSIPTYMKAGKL
Sequence of Hepatocyte growth factor receptor MET (Homo sapiens) (P08581 whole entry, looked up): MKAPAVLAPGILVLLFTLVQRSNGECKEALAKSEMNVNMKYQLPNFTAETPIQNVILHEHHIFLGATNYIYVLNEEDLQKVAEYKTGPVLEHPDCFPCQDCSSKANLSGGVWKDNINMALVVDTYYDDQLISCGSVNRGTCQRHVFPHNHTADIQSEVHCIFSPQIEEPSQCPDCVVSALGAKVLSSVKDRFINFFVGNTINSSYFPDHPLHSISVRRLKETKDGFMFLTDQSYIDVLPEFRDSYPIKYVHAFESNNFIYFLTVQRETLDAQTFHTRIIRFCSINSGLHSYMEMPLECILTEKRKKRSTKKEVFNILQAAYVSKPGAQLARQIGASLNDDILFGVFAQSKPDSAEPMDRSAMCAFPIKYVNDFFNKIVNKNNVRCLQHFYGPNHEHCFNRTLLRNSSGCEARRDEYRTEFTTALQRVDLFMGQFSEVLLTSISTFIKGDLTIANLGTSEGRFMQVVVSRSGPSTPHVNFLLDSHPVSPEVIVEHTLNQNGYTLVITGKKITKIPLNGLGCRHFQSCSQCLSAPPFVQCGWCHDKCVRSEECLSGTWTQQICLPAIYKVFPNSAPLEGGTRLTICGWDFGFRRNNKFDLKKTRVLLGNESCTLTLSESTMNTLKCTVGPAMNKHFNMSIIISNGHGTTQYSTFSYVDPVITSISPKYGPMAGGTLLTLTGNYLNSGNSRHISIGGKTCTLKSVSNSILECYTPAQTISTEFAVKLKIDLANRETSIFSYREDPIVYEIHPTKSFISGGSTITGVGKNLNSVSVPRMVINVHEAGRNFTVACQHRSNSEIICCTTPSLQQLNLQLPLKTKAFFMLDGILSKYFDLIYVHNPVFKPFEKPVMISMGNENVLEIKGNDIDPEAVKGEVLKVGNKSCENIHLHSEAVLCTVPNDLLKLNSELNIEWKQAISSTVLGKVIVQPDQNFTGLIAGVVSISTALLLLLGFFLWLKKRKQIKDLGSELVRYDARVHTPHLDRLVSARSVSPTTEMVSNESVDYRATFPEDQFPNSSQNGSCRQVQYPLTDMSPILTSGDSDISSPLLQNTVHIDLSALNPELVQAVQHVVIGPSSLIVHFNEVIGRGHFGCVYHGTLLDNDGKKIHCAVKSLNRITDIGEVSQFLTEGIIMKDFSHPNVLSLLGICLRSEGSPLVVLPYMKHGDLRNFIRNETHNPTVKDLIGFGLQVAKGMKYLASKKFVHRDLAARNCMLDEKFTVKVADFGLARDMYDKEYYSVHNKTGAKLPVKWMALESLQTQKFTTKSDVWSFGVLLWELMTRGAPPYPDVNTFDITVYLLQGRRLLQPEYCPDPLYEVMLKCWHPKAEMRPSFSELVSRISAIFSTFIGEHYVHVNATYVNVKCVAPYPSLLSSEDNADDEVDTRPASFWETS
Sequence of Dual specificity protein kinase CLK2 (Homo sapiens) (P49760 whole entry, looked up): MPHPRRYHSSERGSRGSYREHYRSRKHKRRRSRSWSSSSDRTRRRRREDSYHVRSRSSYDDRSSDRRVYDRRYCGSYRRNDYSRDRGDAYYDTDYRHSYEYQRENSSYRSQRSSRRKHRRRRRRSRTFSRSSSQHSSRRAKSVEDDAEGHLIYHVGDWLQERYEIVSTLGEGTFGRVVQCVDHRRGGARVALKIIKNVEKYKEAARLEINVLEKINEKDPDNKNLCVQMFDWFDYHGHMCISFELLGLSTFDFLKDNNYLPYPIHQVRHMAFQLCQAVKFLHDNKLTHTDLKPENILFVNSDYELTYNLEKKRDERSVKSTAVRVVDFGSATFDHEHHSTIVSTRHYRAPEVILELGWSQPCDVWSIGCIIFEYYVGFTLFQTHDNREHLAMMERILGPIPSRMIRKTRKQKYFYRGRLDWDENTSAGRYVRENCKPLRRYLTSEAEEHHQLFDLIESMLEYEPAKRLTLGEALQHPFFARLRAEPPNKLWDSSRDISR
Sequence of Tyrosine-protein kinase Fes/Fps (Homo sapiens) (P07332 whole entry): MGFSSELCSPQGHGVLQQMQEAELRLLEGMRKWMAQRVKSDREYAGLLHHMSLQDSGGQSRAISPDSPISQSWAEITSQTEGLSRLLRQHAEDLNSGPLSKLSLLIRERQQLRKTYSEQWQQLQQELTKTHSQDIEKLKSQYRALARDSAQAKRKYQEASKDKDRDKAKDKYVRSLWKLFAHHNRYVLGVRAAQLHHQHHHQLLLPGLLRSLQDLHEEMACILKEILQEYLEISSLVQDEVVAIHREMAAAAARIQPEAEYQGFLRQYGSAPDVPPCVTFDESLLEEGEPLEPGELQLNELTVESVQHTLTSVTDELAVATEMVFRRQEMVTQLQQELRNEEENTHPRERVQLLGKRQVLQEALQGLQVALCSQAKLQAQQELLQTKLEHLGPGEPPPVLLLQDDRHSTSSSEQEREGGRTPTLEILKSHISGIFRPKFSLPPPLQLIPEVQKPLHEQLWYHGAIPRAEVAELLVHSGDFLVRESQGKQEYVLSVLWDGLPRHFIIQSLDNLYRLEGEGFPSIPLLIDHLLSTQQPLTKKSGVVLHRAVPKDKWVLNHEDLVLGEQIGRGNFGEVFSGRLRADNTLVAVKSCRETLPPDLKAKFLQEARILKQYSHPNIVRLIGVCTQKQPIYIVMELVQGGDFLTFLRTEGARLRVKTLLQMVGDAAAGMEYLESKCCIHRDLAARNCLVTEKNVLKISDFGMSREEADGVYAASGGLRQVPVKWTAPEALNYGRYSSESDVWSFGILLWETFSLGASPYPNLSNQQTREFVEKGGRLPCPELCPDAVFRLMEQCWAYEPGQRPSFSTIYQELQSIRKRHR
Sequence of G protein-coupled receptor kinase 6 (Homo sapiens) (P43250 whole entry, looked up): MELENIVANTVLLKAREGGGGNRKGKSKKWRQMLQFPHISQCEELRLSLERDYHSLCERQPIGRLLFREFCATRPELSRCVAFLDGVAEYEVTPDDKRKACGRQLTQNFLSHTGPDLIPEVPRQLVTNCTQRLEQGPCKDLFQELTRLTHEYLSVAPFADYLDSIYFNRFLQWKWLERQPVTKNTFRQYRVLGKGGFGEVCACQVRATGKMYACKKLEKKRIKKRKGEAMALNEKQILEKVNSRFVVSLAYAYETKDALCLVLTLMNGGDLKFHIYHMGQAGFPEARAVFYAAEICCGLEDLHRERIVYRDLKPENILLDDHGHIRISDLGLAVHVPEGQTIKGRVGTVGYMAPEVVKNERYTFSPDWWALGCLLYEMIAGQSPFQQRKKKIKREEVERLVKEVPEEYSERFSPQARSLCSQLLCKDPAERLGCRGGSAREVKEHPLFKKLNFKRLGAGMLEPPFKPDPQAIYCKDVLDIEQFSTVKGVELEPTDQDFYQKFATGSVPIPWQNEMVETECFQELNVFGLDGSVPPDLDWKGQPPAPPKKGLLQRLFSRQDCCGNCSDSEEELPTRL
Sequence of Serine/threonine-protein kinase Nek6 (Homo sapiens) (Q9HC98 whole entry): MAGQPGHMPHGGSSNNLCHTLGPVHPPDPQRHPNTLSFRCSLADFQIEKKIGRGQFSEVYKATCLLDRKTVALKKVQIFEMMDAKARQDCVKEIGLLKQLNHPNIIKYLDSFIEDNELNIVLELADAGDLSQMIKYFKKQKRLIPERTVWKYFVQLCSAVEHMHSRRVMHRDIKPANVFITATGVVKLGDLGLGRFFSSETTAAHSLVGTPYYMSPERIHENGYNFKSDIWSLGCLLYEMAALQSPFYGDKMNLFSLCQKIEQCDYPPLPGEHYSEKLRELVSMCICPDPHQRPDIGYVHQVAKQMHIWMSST

What does the source list for O=C(N[C@@H](C1CC1)C(F)(F)F)c1cc(-c2cnn3cc(-c4ccc(F)cc4)cnc23)cs1?
inhibition [1]: 5%; inhibition [2]: 15%; inhibition [3]: 0%; inhibition [4]: 3%; inhibition [5]: 0%; fold change (FC) [6]: 0; inhibition [7]: 16%

Which results are given for CC(C)[C@H](NC(=O)c1cc(-c2cnn3cc(-c4ccc(OCCN5CCCCC5)cc4)cnc23)cs1)C(F)(F)F?
inhibition [8]: 1%; inhibition [9]: 5%; fold change (FC) [10]: 0.08; fold change (FC) [11]: 0.15; fold change (FC) [12]: 0.74; fold change (FC) [13]: 0.02

How did the inhibition [14] turn out when CNC(=O)c1ccccc1Oc1nc(Nc2cc(OC)c(OC)c(OC)c2)ncc1Br was run?
The inhibition was 7%.

And the fold change (FC) [15]?
Its fold change (FC) is 0.16.

And the fold change (FC) [16]?
Its fold change (FC) is 0.03.

And the fold change (FC) [17]?
The fold change (FC) was 0.

Reference: ChEMBL document CHEMBL5653631, “A Potent and Selective ULK1 Inhibitor Suppresses Autophagy and Sensitizes Cancer Cells to Nutrient Stress” (iScience, 2018)
